Reference: ChEMBL document CHEMBL1649122, “Abc1p is a multidrug efflux transporter that tips the balance in favor of innate azole resistance in Candida krusei” (2009)
Values after ≈ are worked out from the molar mass of the structure shown. Active and inactive are the calls of the source. No cut-off for these calls is given here. *1 amine or outer side, *2 acyl side, *3 side chain or, on linkers, in order; H or OH if unused. Where a SMILES comes first, the peptide text is derived from it. [ ]: non-standard residue; d: D form. X1 = CC[C@@H](C)[C@@H](O[*:1])C(=O)[*:2]; NMeVal(β-OH) = CN[C@H](C(=O)O)C(C)(C)O; NMeF = CN[C@@H](Cc1ccccc1)C(=O)O; aIle = CC[C@@H](C)[C@H](N)C(=O)O; NMeV = CN[C@H](C(=O)O)C(C)C

Assays:
[1] = test system: Pichia kudriavzevii; experiment: Increase in ERG11 mRNA expression in Candida krusei B2401 after 60 mins by hot-phenol extraction based Northern blotting; format: functional, organism-based
[2] = test system: Pichia kudriavzevii; experiment: Increase in ABC1 mRNA expression in Candida krusei B2402 after 60 mins by hot-phenol extraction based Northern blotting; format: functional, organism-based
[3] = molecular target: ATP binding cassette transporter Abc1p (Issatchenkia orientalis) (UniProt Q09GQ4); experiment: Inhibition of Candida krusei ABC1 expressed in Saccharomyces cerevisiae isolate ADdelta at 16 nM; conditions: Pichia kudriavzevii
Method in brief: (§1)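 Agarose disk-diffusion test of S. cerevisiae AD overexpressing C. krusei Abc1p, with the parent AD strain as comparison. Cells were pregrown from YPD overnight into CSM to mid-log at 30°C. They were seeded at OD600 0.008 in CSM with 0.6% agarose, overlaid on CSM agar (pH 7.0). Paper disks carrying set nmol amounts of xenobiotic were applied, and plates were incubated at 30°C for 48 h before reading growth inhibition zones.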

[4] = molecular target: ATP binding cassette transporter Abc1p (Issatchenkia orientalis) (UniProt Q09GQ4); experiment: Inhibition of Candida krusei ABC1 expressed in Saccharomyces cerevisiae isolate ADdelta at 620 nM; conditions: Pichia kudriavzevii; method in brief: as §1
[5] = test system: Pichia kudriavzevii; experiment: Antimicrobial activity against Candida krusei B2399 after 48 hrs by liquid microdilution assay; format: functional; conditions: B2399, 48 h
Method in brief: (§2)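 Liquid broth microdilution susceptibility assay in CSM medium at pH 7.0, which was also the medium used for the expression studies. Fungal strains were maintained in YPD. The S. cerevisiae test strains carry C. krusei ABC1 or fungal ERG11 alleles integrated at the chromosomal PDR5 locus.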

[6] = test system: Pichia kudriavzevii; experiment: Antimicrobial activity against Candida krusei IFO0011 after 48 hrs by liquid microdilution assay; format: functional; conditions: IFO0011, 48 h; method in brief: as §2
[7] = test system: Pichia kudriavzevii; experiment: Antimicrobial activity against Candida krusei NZCDC 89.021 after 48 hrs by liquid microdilution assay; format: functional; conditions: NZCDC 89.021, 48 h; method in brief: as §2
[8] = test system: Pichia kudriavzevii; experiment: Antimicrobial activity against Candida krusei NZCDC 89.102 after 48 hrs by liquid microdilution assay; format: functional; conditions: NZCDC 89.102, 48 h; method in brief: as §2
[9] = test system: Pichia kudriavzevii; experiment: Antimicrobial activity against Candida krusei NZCDC 89.221 after 48 hrs by liquid microdilution assay; format: functional; conditions: NZCDC 89.221, 48 h; method in brief: as §2
[10] = test system: Pichia kudriavzevii; experiment: Antimicrobial activity against Candida krusei NZCDC 90.147 after 48 hrs by liquid microdilution assay; format: functional; conditions: NZCDC 90.147, 48 h; method in brief: as §2
[11] = test system: Pichia kudriavzevii; experiment: Antimicrobial activity against Candida krusei B2399 after 48 hrs by CLSI method; format: functional; conditions: B2399, 48 h
Method in brief: (§3)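 Azole MICs were determined by the CLSI M27-A2 broth microdilution reference method. They were interpreted against the CLSI breakpoints. Strains were maintained in YPD medium (1% yeast extract, 2% peptone, 2% glucose).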

[12] = test system: Pichia kudriavzevii; experiment: Antimicrobial activity against Candida krusei IFO0011 after 48 hrs by CLSI method; format: functional; conditions: IFO0011, 48 h; method in brief: as §3
[13] = test system: Pichia kudriavzevii; experiment: Antimicrobial activity against Candida krusei NZCDC 89.021 after 48 hrs by CLSI method; format: functional; conditions: NZCDC 89.021, 48 h; method in brief: as §3
[14] = test system: Pichia kudriavzevii; experiment: Antimicrobial activity against Candida krusei NZCDC 89.102 after 48 hrs by CLSI method; format: functional; method in brief: as §3
[15] = test system: Pichia kudriavzevii; experiment: Antimicrobial activity against Candida krusei NZCDC 89.221 after 48 hrs by CLSI method; format: functional; method in brief: as §3
[16] = test system: Pichia kudriavzevii; experiment: Antimicrobial activity against Candida krusei NZCDC 90.147 after 48 hrs by CLSI method; format: functional; method in brief: as §3
[17] = test system: Saccharomyces cerevisiae; experiment: Antimicrobial activity against Saccharomyces cerevisiae isolate ADdelta overexpressing Abc1p after 48 hrs by liquid microdilution assay; format: functional; method in brief: as §2
[18] = test system: Saccharomyces cerevisiae; experiment: Antimicrobial activity against Saccharomyces cerevisiae isolate ADdelta overexpressing Saccharomyces cerevisiae ERG11 after 48 hrs by liquid microdilution assay; format: functional; method in brief: as §2
[19] = test system: Saccharomyces cerevisiae; experiment: Antimicrobial activity against Saccharomyces cerevisiae isolate ADdelta overexpressing Candida albicans ERG11A after 48 hrs by liquid microdilution assay; format: functional; method in brief: as §2
[20] = test system: Saccharomyces cerevisiae; experiment: Antimicrobial activity against Saccharomyces cerevisiae isolate AD overexpressing Candida krusei ERG11C after 48 hrs by liquid microdilution assay; format: functional; method in brief: as §2
[21] = test system: Saccharomyces cerevisiae; experiment: Antimicrobial activity against Saccharomyces cerevisiae isolate ADdelta overexpressing Candida krusei ERG11g after 48 hrs by liquid microdilution assay; format: functional; method in brief: as §2
[22] = test system: Saccharomyces cerevisiae; experiment: Fold resistant, ratio of MIC for Saccharomyces cerevisiae isolate ADdelta overexpressing Saccharomyces cerevisiae ERG11 to MIC for Saccharomyces cerevisiae isolate ADdelta overexpressing Abc1p; format: functional
Method in brief: (§4)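 Fold resistance is the ratio of azole MICs between S. cerevisiae overexpressing strains. The MICs were measured by liquid broth microdilution in CSM medium at pH 7.0. The ERG11 or ABC1 constructs are integrated at the PDR5 locus.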

[23] = test system: Saccharomyces cerevisiae; experiment: Fold resistant, ratio of MIC for Saccharomyces cerevisiae isolate ADdelta overexpressing Candida albicans ERG11A to MIC for Saccharomyces cerevisiae isolate ADdelta overexpressing Abc1p; format: functional; method in brief: as §4
[24] = test system: Saccharomyces cerevisiae; experiment: Fold resistant, ratio of MIC for Saccharomyces cerevisiae isolate ADdelta overexpressing Candida krusei ERG11C to MIC for Saccharomyces cerevisiae isolate ADdelta overexpressing Abc1p; format: functional; method in brief: as §4
[25] = test system: Saccharomyces cerevisiae; experiment: Fold resistant, ratio of MIC for Saccharomyces cerevisiae isolate ADdelta overexpressing Candida krusei ERG11g to MIC for Saccharomyces cerevisiae isolate ADdelta overexpressing Abc1p; format: functional; method in brief: as §4
[26] = molecular target: ATP binding cassette transporter Abc1p (Issatchenkia orientalis) (UniProt Q09GQ4); experiment: Inhibition of Candida krusei ABC1 expressed in Saccharomyces cerevisiae isolate ADdelta at 23 nM; conditions: Pichia kudriavzevii
[27] = test system: Pichia kudriavzevii; experiment: Increase in ERG11 mRNA expression in Candida krusei B2399 at MIC concentration after 1 hr by hot-phenol extraction based Northern blotting; format: functional, organism-based
Method in brief: (§5)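 Northern blot. Logarithmically grown C. krusei B2399 was exposed to azoles for 60 min (FLC 1x MIC; VRC, MCZ, ITC 2x MIC) or to FLC at 1x MIC over a time course. About 100 OD units of cells were harvested. Total RNA was extracted with hot phenol, and 10 µg was run on 1.2% denaturing agarose. Blots were probed with radiolabelled ABC1 or ERG11, with ACT1 as internal control.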

[28] = test system: Pichia kudriavzevii; experiment: Increase in ERG11 mRNA expression in Candida krusei B2399 at > 200 ug/ml after up to 320 mins by hot-phenol extraction based Northern blotting; format: functional, organism-based; method in brief: as §5
[29] = test system: Pichia kudriavzevii; experiment: Increase in ABC1 mRNA expression in Candida krusei B2399 at MIC concentration after 320 mins by hot-phenol extraction based Northern blotting; format: functional, organism-based; method in brief: as §5
[30] = test system: Pichia kudriavzevii; experiment: Increase in ERG11 mRNA expression in Candida krusei B2400 at MIC concentration after 80 mins by hot-phenol extraction based Northern blotting; format: functional, organism-based
[31] = molecular target: ATP binding cassette transporter Abc1p (Issatchenkia orientalis) (UniProt Q09GQ4); experiment: Inhibition of Candida krusei B2399 Abc1p assessed as fractional inhibitory concentration index at 2.5 ug/ml after 48 hrs by checkerboard susceptibility assay; conditions: Pichia kudriavzevii
Method in brief: (§6)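 Checkerboard susceptibility assay combining the Abc1p inhibitor with FLC or ITC. MICs were determined at various inhibitor concentrations. The fractional inhibitory concentration index was calculated for each combination.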

[32] = molecular target: ATP binding cassette transporter Abc1p (Issatchenkia orientalis) (UniProt Q09GQ4); experiment: Inhibition of Candida krusei […] expressed in Saccharomyces cerevisiae isolate ADdelta assessed as fractional inhibitory concentration index at 2.5 ug/ml after 48 hrs by checkerboard susceptibility assay; conditions: Pichia kudriavzevii; method in brief: as §6
[33] = molecular target: ATP binding cassette transporter Abc1p (Issatchenkia orientalis) (UniProt Q09GQ4); experiment: Inhibition of Candida krusei ABC1 expressed in Saccharomyces cerevisiae isolate ADdelta at 2.5 uM; conditions: Pichia kudriavzevii; method in brief: as §1
[34] = molecular target: ATP binding cassette transporter Abc1p (Issatchenkia orientalis) (UniProt Q09GQ4); experiment: Inhibition of Candida krusei ABC1 expressed in Saccharomyces cerevisiae isolate ADdelta at 7 nM; conditions: Pichia kudriavzevii

For CC(C)[C@@H](C)/C=C/[C@@H](C)[C@H]1CC[C@H]2C3=CC=C4C[C@@H](O)CC[C@]4(C)[C@H]3CC[C@]12C, the Activity [1] was “inactive” and the Activity [2] was “inactive”.
In the case of CC/N=c1\cc2oc3cc(NCC)c(C)cc3c(-c3ccccc3C(=O)OCC)c-2cc1C, the Activity [3] is reported as “Active”.
For CN1CCN(CCCN2c3ccccc3Sc3ccc(C(F)(F)F)cc32)CC1, the Activity [4] was “inactive”.
In the case of OC(Cn1cncn1)(Cn1cncn1)c1ccc(F)cc1F [FLUCONAZOLE], the MIC [5] is reported as 256 µg/mL (≈ 836 µM), the MIC [6] is reported as 256 µg/mL (≈ 836 µM) and the MIC [7] is reported as 256 µg/mL (≈ 836 µM). The MIC [8] was 256 µg/mL (≈ 836 µM), the MIC [9] was 256 µg/mL (≈ 836 µM) and the MIC [10] was 256 µg/mL (≈ 836 µM). It also gave an MIC [11] of 32 µg/mL (≈ 104 µM), an MIC [12] of 128 µg/mL (≈ 418 µM) and an MIC [13] of 32 µg/mL (≈ 104 µM). For the same compound, the MIC [14] was 32 µg/mL (≈ 104 µM), the MIC [15] was 32 µg/mL (≈ 104 µM) and the MIC [16] was 128 µg/mL (≈ 418 µM). The MIC [17] was 0.5 µg/mL (≈ 1.63 µM), the MIC [18] was 2 µg/mL (≈ 6.53 µM) and the MIC [19] was 2 µg/mL (≈ 6.53 µM). For the same compound, the MIC [20] was 4 µg/mL (≈ 13.1 µM), the MIC [21] was 64 µg/mL (≈ 209 µM) and the ratio [22] was 4. For the same compound, the ratio [23] was 4, the ratio [24] was 8 and the ratio [25] was 128. For the same compound, the Activity [26] was “inactive”, the Activity [27] was “Active” and the Activity [28] was “inactive”. The Activity [29] was “Active”, the Activity [30] was “Active” and the fractional inhibitory concentration index (FICI) [31] was 0.35. For the same compound, the fractional inhibitory concentration index (FICI) [32] was 0.112.
C[C@H]1c2cccc(O)c2C(=O)C2=C(O)[C@]3(O)C(=O)C(C(N)=O)=C(O)[C@@H](N(C)C)[C@@H]3[C@@H](O)[C@@H]21 was tested, and the Activity [33] was “inactive”.
In the case of CC[C@@H](C)[C@@H]1NC(=O)[C@@H]2CCCN2C(=O)[C@H](Cc2ccccc2)N(C)C(=O)[C@H](Cc2ccccc2)NC(=O)[C@H](C(C)C)N(C)C(=O)[C@@H]([C@H](C)CC)OC(=O)[C@H](C(C)(C)O)N(C)C(=O)[C@H](CC(C)C)NC(=O)[C@H](C(C)C)N(C)C1=O (cyclo(F[NMeF]P[aIle][NMeV]L[NMeVal(β-OH)][X1][NMeV])), the Activity [34] is reported as “inactive”.
